# Data published in ChEMBL document CHEMBL1629579, “Correlating echinocandin MIC and kinetic inhibition of fks1 mutant glucan synthases for Candida albicans: implications for interpretive breakpoints” (Antimicrob Agents Chemother, 2009).
# What was measured:
# Candida albicans [1] = test: Antimicrobial activity against Candida albicans SC5314 by M27-A3 method in presence of 50% human serum; format: functional
# Method in brief: (§1)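 Broth microdilution per CLSI M27-A3 in RPMI 1640, done in triplicate on three separate days. Each strain was tested with and without 50% human serum. C. krusei ATCC 6258 and C. parapsilosis ATCC 22019 served as QC strains. Arithmetic means are reported, and geometric means were used for comparison.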
# Candida albicans [2] = test: Antimicrobial activity against Candida albicans 36082 by M27-A3 method; format: functional
# Method in brief: (§2)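 Broth microdilution per CLSI M27-A3 in RPMI 1640, with and without 50% human serum, in triplicate. C. krusei ATCC 6258 and C. parapsilosis ATCC 22019 served as quality-control strains. MIC reported as arithmetic mean of three repetitions on separate days.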
# Candida albicans [3] = test: Antimicrobial activity against Candida albicans 90028 by M27-A3 method; format: functional; method in brief: as §2
# Candida albicans [4] = test: Antimicrobial activity against Candida albicans 3795 by M27-A3 method; format: functional; method in brief: as §2
# Candida albicans [5] = test: Antimicrobial activity against Candida albicans 119 harboring FKS1 T1921C mutant gene and FKS1 hotspot1 F641L mutant gene by M27-A3 method; format: functional; method in brief: as §1
# Candida albicans [6] = test: Antimicrobial activity against Candida albicans 177 harboring FKS1 T1922C mutant gene and FKS1 hotspot1 F641S mutant gene by M27-A3 method in presence of 50% human serum; format: functional; method in brief: as §1
# Candida albicans [7] = test: Antimicrobial activity against Candida albicans 5415 harboring FKS1 T1933C mutant gene and FKS1 hotspot1 S645P mutant gene by M27-A3 method; format: functional; method in brief: as §1
# Candida albicans [8] = test: Antimicrobial activity against Candida albicans 89 harboring FKS1 C1934A mutant gene and FKS1 hotspot1 S645Y mutant gene by M27-A3 method; format: functional; method in brief: as §1
# Candida albicans [9] = test: Antimicrobial activity against Candida albicans 85 harboring FKS1 C1934T mutant gene and FKS1 hotspot1 S645F mutant gene by M27-A3 method; format: functional; method in brief: as §1
# Candida albicans [10] = test: Antimicrobial activity against Candida albicans 85 harboring FKS1 C1934T mutant gene and FKS1 hotspot1 S645F mutant gene by M27-A3 method in presence of 50% human serum; format: functional; method in brief: as §1
# Candida albicans [11] = test: Antimicrobial activity against Candida albicans 121 harboring FKS1 G4082A mutant gene and FKS1 hotspot2 R1361H mutant gene by M27-A3 method in presence of 50% human serum; format: functional; method in brief: as §1
# Candida albicans [12] = test: Antimicrobial activity against Candida albicans 194 harboring FKS1 C1934T/G4082R mutant gene and FKS1 hotspot1 S645F mutant gene and FKS1 hotspot2 R1361R/H mutant gene by M27-A3 method in presence of 50% human serum; format: functional; method in brief: as §1
# Candida albicans [13] = test: Antimicrobial activity against Candida albicans 90 harboring FKS1 G4082R mutant gene and FKS1 hotspot2 R1361R/H mutant gene by M27-A3 method in presence of 50% human serum; format: functional; method in brief: as §1
# Candida albicans [14] = test: Antimicrobial activity against Candida albicans A15 harboring FKS1 T1933Y mutant gene and FKS1 hotspot1 S645S/P mutant gene by M27-A3 method; format: functional; method in brief: as §1
# [15] = Inhibition of Candida albicans 90028 1,3-beta-D-glucan synthase subunit FKS1p
# Method in brief: (§3)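 Enzyme is product-entrapped 1,3-β-D-glucan synthase, enriched from membranes of each strain grown at 37°C with shaking in YPD broth to early stationary phase. Filtration polymerization assay uses [3H]UDPG, started by adding enzyme and run 60 min at 25°C. Echinocandins are added as serial dilutions, with 1% DMSO controls for anidulafungin. IC50 is from a variable-slope sigmoidal fit; values are triplicate arithmetic means.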
# [16] = Inhibition of Candida albicans 3795 1,3-beta-D-glucan synthase subunit FKS1p; method in brief: as §3
# [17] = Inhibition of Candida albicans 119 1,3-beta-D-glucan synthase subunit FKS1p T1921C mutant
# Method in brief: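 Product-entrapped glucan synthase from YPD-grown cells (37°C, early stationary phase) in a filtration polymerization assay with [3H]UDPG. Echinocandin serial dilutions were added, with 1% DMSO in controls for anidulafungin. Reactions were started with enzyme, run 60 min at 25°C and stopped on ice. IC50 came from a variable-slope sigmoidal fit, in triplicate.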
# [18] = Inhibition of Candida albicans 2762 1,3-beta-D-glucan synthase subunit FKS1p T1922C mutant; method in brief: as §3
# [19] = Inhibition of Candida albicans 205 1,3-beta-D-glucan synthase subunit FKS1p T1933C mutant; method in brief: as §3
# [20] = Inhibition of Candida albicans 89 1,3-beta-D-glucan synthase subunit FKS1p C1934A mutant; method in brief: as §3
# [21] = Inhibition of Candida albicans 122 1,3-beta-D-glucan synthase subunit FKS1p C1946A mutant; method in brief: as §3
# [22] = Inhibition of Candida albicans 194 1,3-beta-D-glucan synthase subunit FKS1p C1934T/G4082R mutant; method in brief: as §3
# [23] = Inhibition of Candida albicans 90 1,3-beta-D-glucan synthase subunit FKS1p G4082R mutant; method in brief: as §3
# [24] = Inhibition of Candida albicans A15-10 1,3-beta-D-glucan synthase subunit FKS1p T1933C mutant; method in brief: as §3
# Candida albicans [25] = test: Activity at Candida albicans 36082 1,3-beta-D-glucan synthase subunit FKS1p
# Method in brief: (§4)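 Glucan synthase from cells grown at 37°C with vigorous shaking to early stationary phase in YPD. Membrane enzyme enriched by product entrapment. Serial echinocandin dilutions; ANF controls held 1% DMSO. Reaction started by adding enzyme, run 60 min at 25°C in a filtration polymerization assay, stopped on ice. IC50 from a variable-slope sigmoidal fit; means of three repetitions on separate days.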
# Candida albicans [26] = test: Activity at Candida albicans 1002 1,3-beta-D-glucan synthase subunit FKS1p; method in brief: as §4
# Candida albicans [27] = test: Activity at Candida albicans 3107 1,3-beta-D-glucan synthase subunit FKS1p; method in brief: as §4
# Candida albicans [28] = test: Activity at Candida albicans 5415 1,3-beta-D-glucan synthase subunit FKS1p T1933C mutant
# Method in brief: (§5)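 Product-entrapped 1,3-β-D-glucan synthase from cells grown in YPD at 37°C to early stationary phase. Wells held 50 mM HEPES pH 7.5, 10% glycerol, 1.5 mg/ml BSA, 25 mM KF, 1 mM EDTA, 25 μM GTP-γ-S, 1 μg enzyme and [3H]UDPG (0.015–2 mM). Reactions ran 60 min at 25°C. Vmax and Km came from Lineweaver-Burke plots, in triplicate.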
# Candida albicans [29] = test: Activity at Candida albicans 89 1,3-beta-D-glucan synthase subunit FKS1p C1934A mutant; method in brief: as §5
# Candida albicans [30] = test: Activity at Candida albicans 194 1,3-beta-D-glucan synthase subunit FKS1p C1934T/G4082R mutant; method in brief: as §5
# Candida albicans [31] = test: Activity at Candida albicans 90 1,3-beta-D-glucan synthase subunit FKS1p G4082R mutant; method in brief: as §5
smiles,measurement,setting,value
CC[C@H](C)C[C@H](C)CCCCCCCCC(=O)N[C@H]1C[C@@H](O)[C@@H](NCCN)NC(=O)[C@@H]2[C@@H](O)CCN2C(=O)[C@H]([C@H](O)CCN)NC(=O)[C@H]([C@H](O)[C@@H](O)c2ccc(O)cc2)NC(=O)[C@@H]2C[C@@H](O)CN2C(=O)[C@H]([C@@H](C)O)NC1=O [CASPOFUNGIN],MIC,Candida albicans [1],0.5 µg/mL
same,MIC,Candida albicans [2],0.21 µg/mL
same,MIC,Candida albicans [3],0.21 µg/mL
same,MIC,Candida albicans [4],0.33 µg/mL
same,MIC,Candida albicans [5],2 µg/mL
same,MIC,Candida albicans [6],16 µg/mL
same,MIC,Candida albicans [7],8 µg/mL
same,MIC,Candida albicans [8],8 µg/mL
same,MIC,Candida albicans [9],4 µg/mL
same,MIC,Candida albicans [10],8 µg/mL
same,MIC,Candida albicans [11],8 µg/mL
same,MIC,Candida albicans [12],8 µg/mL
same,MIC,Candida albicans [13],4 µg/mL
same,MIC,Candida albicans [14],4 µg/mL
same,IC50,[15],0.0005 µg/mL
same,Ki,[15],0.00046 µg/mL
same,IC50,[16],0.00144 µg/mL
same,Ki,[16],0.00467 µg/mL
same,IC50,[17],0.01003 µg/mL
same,Ki,[17],0.00492 µg/mL
same,IC50,[18],0.91 µg/mL
same,Ki,[18],0.49893 µg/mL
same,IC50,[19],0.2454 µg/mL
same,Ki,[19],1.48 µg/mL
same,IC50,[20],2.075 µg/mL
same,Ki,[20],0.86 µg/mL
same,IC50,[21],0.08266 µg/mL
same,Ki,[21],0.29167 µg/mL
same,IC50,[22],0.5307 µg/mL
same,Ki,[22],0.46689 µg/mL
same,IC50,[23],0.02043 µg/mL
same,Ki,[23],0.14815 µg/mL
same,IC50,[24],0.3224 µg/mL
same,Ki,[24],1.358 µg/mL
same,Km,Candida albicans [25],89 µM
same,Vmax,Candida albicans [25],5.87 nmol/min
same,Km,Candida albicans [26],122 µM
same,Vmax,Candida albicans [26],5.8 nmol/min
same,Km,Candida albicans [27],102 µM
same,Vmax,Candida albicans [27],6.04 nmol/min
same,Km,Candida albicans [28],98 µM
same,Vmax,Candida albicans [28],3.12 nmol/min
same,Km,Candida albicans [29],61 µM
same,Vmax,Candida albicans [29],2.51 nmol/min
same,Km,Candida albicans [30],61 µM
same,Vmax,Candida albicans [30],5.81 nmol/min
same,Km,Candida albicans [31],31 µM
same,Vmax,Candida albicans [31],2.36 nmol/min
